Reference: paper PMC6500964 (Cancer Science, 2019)
“Also recorded” adds a separate entry of the source. Where two headings read alike, the source gives them in different places.

What was measured:
[1] = tested on: TE‐8 cells; experiment: WST‐8 cell proliferation assay; format: cell-based, human; conditions: for reduced the proliferation of TE‐8 cells by (average ± SD): compared with vehicle‐treated control cells
In short: (§1)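 Human ESCC cells, obtained from the Tohoku University or Riken cell banks and authenticated, were seeded at 1‐5 × 10³ cells per well and cultured overnight. They were then exposed for 48 h to the GLUT1-inhibitor test compound (prepared in DMSO), cisplatin, or both, with DMSO-only wells as control. Surviving cells were read by WST‐8 absorbance at 450 nm. Results are mean ± SD of n = 3 replicates, compared by Student's t‐test.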

[2] = tested on: TE‐11 cells; experiment: WST‐8 cell proliferation assay; format: cell-based, human; conditions: for reduced the proliferation of TE‐11 cells by (average ± SD): compared with vehicle‐treated control cells
In short: as §1

[3] = tested on: GLUT1; conditions: cited from earlier work
[4] = tested on: human lung cancer xenografts; conditions: nude mouse, daily intraperitoneal injection of 10 mg/kg for 10 weeks; cited from earlier work
[5] = tested on: TE‐8 cells; conditions: read-out: cisplatin IC50 value, low GLUT1 expression, ref GSE36133 and the Genomics of Drug Sensitivity in Cancer; cited from earlier work
[6] = tested on: TE‐11 cells; conditions: read-out: cisplatin IC50 value, high GLUT1 expression, ref GSE36133 and the Genomics of Drug Sensitivity in Cancer; cited from earlier work
[7] = tested on: GLUT1; conditions: cited from earlier work; remark: listed apart in the source

SMILES: O=C(O)C(=O)CBr [3‐bromopyruvate]
- proliferation of TE‐8 cells ([1]; 50 μmol/L, data not shown): inhibits the proliferation
- proliferation of TE‐11 cells ([2]; 50 μmol/L, data not shown): inhibits the proliferation

SMILES: O=C(Oc1cccc(F)c1OC(=O)c1cccc(O)c1)c1cccc(O)c1 [WZB117]
- efficacy in vitro ([3]; 30 μmol/L): shown efficacy in vitro
- blood glucose effect [4]: hyperglycemia
- lymphocyte and platelet counts [4]: aberrant lymphocyte and platelet counts
- reduction in the volume of human lung cancer xenografts [4]: > 70%

SMILES: N.N.[Cl][Pt][Cl] [cisplatin]
- reduced the proliferation of TE‐8 cells by (average ± SD) ([1]; 0.5 μmol/L cisplatin, 48 h): 79.9% ± 2.3%
- reduced the proliferation of TE‐11 cells by (average ± SD) ([2]; 0.5 μmol/L cisplatin, 48 h): 46.0% ± 6.5%
- effect of very low doses of cisplatin on proliferation ([2]; 0.2 and 0.4 μg/mL cisplatin, 48 h, TE11 cells transfected with GLUT1‐specific siRNA): strong inhibitory effect
- IC50 [5]: 10.1 µM
- IC50 [6]: 20.4 µM

SMILES: Oc1ccc(/C=C/c2cc(O)cc(O)c2)cc1 [resveratrol]
- efficacy in vitro ([3]; 50 μmol/L): shown efficacy in vitro

SMILES: Cc1c(NC(=O)c2cc(C(N)=O)nc3cc(F)ccc23)c(C(F)(F)F)nn1Cc1ccc(C#N)cc1 [BAY‐876]
- reduced the proliferation of TE‐8 cells by (average ± SD) ([1]; 0.025 nmol/L BAY‐876, 48 h): 59.9% ± 4.9%
- inhibition of proliferation of TE‐8 cells ([1]; 0.1 nmol/L BAY‐876, 48 h): almost complete inhibition; also recorded: strong anti–proliferative effect
- selectivity and affinity for GLUT1 [7]: high selectivity and affinity
- reduced the proliferation of TE‐11 cells by (average ± SD) ([2]; 0.025 nmol/L BAY‐876, 48 h): 51.0% ± 8.2%
- inhibition of proliferation of TE‐11 cells ([2]; 0.1 nmol/L BAY‐876, 48 h): almost complete inhibition; also recorded: strong anti–proliferative effect
